According to ChEMBL document CHEMBL1221400, “Synthesis, antimalarial activity, and cellular toxicity of new arylpyrrolylaminoquinolines” (Bioorg Med Chem, 2010):

Tests used:
[1] = test system: Plasmodium falciparum; experiment: Antimalarial activity against chloroquine-sensitive Plasmodium falciparum D10 infected in human A+ RBC after 72 hrs by parasite LDH assay; assay type: functional, organism-based; settings: D10, 72 h
In short: (§1)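 P. falciparum (D10 CQ-sensitive; W2 CQ-resistant) kept at 5% hematocrit in human A+ red cells in RPMI 1640 with 1% AlbuMax, hypoxanthine, 20 mM Hepes and glutamine, at 37 °C under 1% O2/5% CO2/94% N2. Asynchronous cultures (1–1.5% parasitaemia, 1% final hematocrit) were exposed to serial dilutions (final DMSO <1%) for 72 h. pLDH activity was read at OD650. IC50 given as mean ± SD of ≥3 experiments run in duplicate.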

[2] = Lipid accumulation ratio of the compound at pH 7.4; assay type: physicochemical
[3] = Cytotoxicity against mouse WEHI13 cells after 72 hrs by MTT assay; assay type: cell-based
In short: (§2)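 Cells were exposed to serial dilutions of compound for 72 h at 37 °C in 5% CO2. MTT was then added for another 3 h, and formazan was dissolved in SDS/DMF lysing buffer at pH 4.7. Absorbance was read at 550 nm against a 650 nm reference. […] Media: HMEC-1 in MCDB 131 with 10% FCS, EGF and hydrocortisone; K562 and WEHI 13 in RPMI 1640 with 10% FCS; HDF in DMEM with 10% FCS.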

[4] = test system: Plasmodium falciparum; experiment: Ratio of chloroquine IC50 to compound IC50 for chloroquine-resistant Plasmodium falciparum W2
[5] = Distribution coefficient, log D of the compound at pH 7.4; assay type: physicochemical; settings: octanol/water
[6] = test system: Plasmodium falciparum; experiment: Antimalarial activity against chloroquine-resistant Plasmodium falciparum W2 infected in human A+ erythrocytes after 72 hrs by parasite LDH assay; assay type: functional, organism-based; settings: W2, 72 h; in short: as §1
[7] = Inhibition of beta-hematin formation assessed as molar equivalents by BHIA assay relative to hemin; assay type: functional
[8] = Cytotoxicity against HMEC1 cells after 72 hrs by MTT assay; assay type: cell-based, HMEC-1; settings: human; in short: as §2
[9] = test system: Plasmodium falciparum; experiment: Ratio of IC50 for chloroquine-resistant Plasmodium falciparum W2 to IC50 for chloroquine-sensitive Plasmodium falciparum D10
[10] = Vacuolar accumulation ratio of the compound at pH 5.2; assay type: ADME
[11] = Cytotoxicity against HDF after 72 hrs by MTT assay; assay type: cell-based; settings: human; in short: as §2
[12] = test system: Plasmodium falciparum; experiment: Ratio of chloroquine IC50 to compound IC50 for chloroquine-sensitive Plasmodium falciparum D10
[13] = Octanol-water partition coefficient, log P of the compound; assay type: physicochemical
[14] = Cytotoxicity against human K562 cells after 72 hrs by MTT assay; assay type: cell-based; in short: as §2

Structure (SMILES)	IC50 [1] [nM]	Ratio [2]	CC50 at 72 h [3] [nM]	Ratio IC50 [4]	logD [5]	IC50 [6] [nM]	IC50 [7] [equivalents]	CC50 at 72 h [8] [nM]	Ratio IC50 [9]	Ratio [10]	CC50 at 72 h [11] [nM]	Ratio IC50 [12]	logP [13]	CC50 at 72 h [14] [nM]
Cc1ccc(-c2cc(CN3CCCC3)c(C)n2Nc2ccnc3cc(Cl)ccc23)cc1	30.7	8128.3	4480	5.4	3.91	65.8	0.45	7150	2.1	1862.1	13200	0.6	5.19	–
CCN(CC)Cc1cc(-c2ccc(Cl)cc2)n(Nc2ccnc3cc(Cl)ccc23)c1C	–	–	1450	–	–	–	–	5810	1.6	–	–	–	–	–
CCN(CC)Cc1cc(-c2ccc(C)cc2)n(Nc2ccnc3cc(Cl)ccc23)c1C	32.7	–	3650	6.4	–	55.4	–	7050	1.7	–	10300	0.6	–	–
CCN(CC)Cc1cc(-c2ccc(N)cc2)n(Nc2ccnc3cc(Cl)ccc23)c1C	53.4	–	–	0.9	–	313	–	–	5.8	–	–	0.5	–	–
Cc1c(CN2CCCC2)cc(-c2ccc(C(F)(F)F)cc2)n1Nc1ccnc2cc(Cl)ccc12	58	52480.8	2680	6.7	4.72	59	–	4700	1	912	–	0.5	5.28	1220
Cc1c(CN2CCCC2)cc(-c2ccc(F)cc2)n1Nc1ccnc2cc(Cl)ccc12	32.6	2818.4	2710	5.7	3.45	78.1	–	10100	2.4	1548.8	–	0.8	4.86	1660
Cc1c(CN2CCCC2)cc(-c2ccc(N)cc2)n1Nc1ccnc2cc(Cl)ccc12	43.1	107.1	–	0.5	2.03	455	–	–	10.6	16982.4	–	0.5	4.38	–
Cc1c(CN2CCCC2)cc(-c2ccc(Cl)cc2)n1Nc1ccnc2cc(Cl)ccc12	–	11481.5	2060	–	4.06	–	0.36	7180	1.6	1513.6	–	–	5.17	–
CCN(CC)Cc1cc(-c2ccc(Cl)cc2)n(CCCNc2ccnc3cc(Cl)ccc23)c1C	26	–	–	2.3	–	180	–	–	6.9	–	–	0.7	–	–
CCN(CC)Cc1cc(-c2ccc(F)cc2)n(Nc2ccnc3cc(Cl)ccc23)c1C	61.6	–	3020	5	–	79.8	–	18600	1.3	–	–	0.5	–	2360
CCN(CC)CCCC(C)Nc1ccnc2cc(Cl)ccc12 (stereo unspecified) [CHLOROQUINE]	–	–	> 38000	–	–	–	1.27	> 32000	–	–	> 38000	–	–	> 25000
Cc1c(CN2CCCC2)cc(-c2ccc(Cl)cc2)n1CCCNc1ccnc2cc(Cl)ccc12	22.7	223.9	–	1.7	2.35	243	0.82	–	10.7	24547.1	–	0.8	4.38	–
CCN(CC)Cc1cc(-c2ccccc2)n(Nc2ccnc3cc(Cl)ccc23)c1C	–	–	4380	–	–	–	–	16700	1.4	–	–	–	–	3620
Cc1c(CN2CCCC2)cc(-c2ccccc2)n1Nc1ccnc2cc(Cl)ccc12	–	1905.5	3880	–	3.28	–	0.54	12900	3.3	1698.2	–	–	4.6	2920
